20 molecules from ChEMBL document CHEMBL1138040, “Activation of murine RNase L by isopolar 2'-phosphonate analogues of 2',5' oligoadenylates” (J Med Chem, 2006) can be followed below.

The target of data set [1] is T1, 2-5A-dependent ribonuclease (Mus musculus) (UniProt Q05921).
T1 sequence (whole entry): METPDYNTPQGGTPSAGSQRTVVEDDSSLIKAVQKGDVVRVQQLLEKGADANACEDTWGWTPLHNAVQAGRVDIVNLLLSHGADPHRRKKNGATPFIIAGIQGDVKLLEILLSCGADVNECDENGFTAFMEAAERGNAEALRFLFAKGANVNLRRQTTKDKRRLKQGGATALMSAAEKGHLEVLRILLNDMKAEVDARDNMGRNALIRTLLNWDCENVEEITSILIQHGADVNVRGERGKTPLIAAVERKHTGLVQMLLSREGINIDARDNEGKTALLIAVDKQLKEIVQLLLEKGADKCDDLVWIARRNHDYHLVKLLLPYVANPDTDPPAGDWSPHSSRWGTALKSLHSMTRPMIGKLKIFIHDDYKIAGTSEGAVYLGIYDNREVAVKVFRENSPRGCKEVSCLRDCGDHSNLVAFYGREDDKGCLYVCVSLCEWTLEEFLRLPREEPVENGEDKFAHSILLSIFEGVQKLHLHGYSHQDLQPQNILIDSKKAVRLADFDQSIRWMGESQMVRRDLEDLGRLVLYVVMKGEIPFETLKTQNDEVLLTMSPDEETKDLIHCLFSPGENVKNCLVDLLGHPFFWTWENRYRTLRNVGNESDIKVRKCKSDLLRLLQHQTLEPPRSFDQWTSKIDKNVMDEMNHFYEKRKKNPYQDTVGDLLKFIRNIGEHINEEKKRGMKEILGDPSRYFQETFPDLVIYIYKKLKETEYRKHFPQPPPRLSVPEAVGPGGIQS
In words: Displacement of pA4[32P]pCp from mouse spleen RNase L at 1 uM. The data set is classed as tissue-based. The method, boiled down: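 Competitive radiobinding using 20 µL male BALB/c mouse spleen 126 000g supernatant; oligoadenylate at 1 µM final with about 0.4 nM pA4-[32P]pCp in 25 µL. Held 60 min at 4 °C, filtered through nitrocellulose, washed with Tris pH 7.6/KCl/MgCl2/glycerol, bound radioactivity counted by scintillation. Triplicates; percent binding relative to natural pA4.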

Data set [2] concerns the target T2, 2-5A-dependent ribonuclease (Mus musculus, UniProt Q05921).
T2 sequence (Q05921 whole entry): T1 sequence (whole entry)
In words: Binding to mouse RNase L assessed as displacement of pA4-[32P]pCp.

The next data set is filed under the species Mus musculus. In words: Stability in mouse spleen assessed as ability to resist degradation by nuclease. The data set is classed as ADME. The method, boiled down:
(§1)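 Oligoadenylate (2.5 nmol) mixed with 9 µL soluble mouse spleen 126 000g supernatant, kept at 4 °C. Sampled periodically: diluted with aqueous 0.1% TFA, spun 14 000g 10 min, run on C18 RP-HPLC (acetonitrile gradient in 0.1% TFA, 260 nm). Intact and degradation peaks integrated to follow degradation over time.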

A short description of data set [3]: Half life in mouse spleen at 4 degreeC. The data set is classed as ADME. The method, boiled down: as §1

SMILES strings stand for the structures. pEC50: −log10 of the molar value.

In data set [1], `Nc1ncnc2c1ncn2[C@@H]1O[C@H](COP(=O)(O)O[C@@H]2[C@H](O)[C@@H](COP(=O)(O)O[C@H]3[C@H](O)[C@@H](COP(=O)(O)O)O[C@H]3n3cnc4c(N)ncnc43)O[C@H]2n2cnc3c(N)ncnc32)[C@@H](O)[C@H]1OP(=O)(O)O` had an Activity of 49%.

For orientation: pEC50 means the negative decadic logarithm of the EC50, by convention in mol/L. In data set [1], `Nc1ncnc2c1ncn2[C@@H]1O[C@H](COP(=O)(O)O)[C@H](O)[C@H]1OP(=O)(O)OC[C@H]1O[C@@H](n2cnc3c(N)ncnc32)[C@H](OP(=O)(O)OC[C@H]2O[C@@H](n3cnc4c(N)ncnc43)[C@H](OP(=O)(O)OC[C@H]3O[C@@H](n4cnc5c(N)ncnc54)[C@H](OP(=O)(O)O)[C@@H]3O)[C@H]2O)[C@@H]1O` registered an Activity of 93%. Besides, the negative logarithm of the EC50 (pEC50) in data set [2] is 6.49. Also, in the data set listed under Mus musculus, the Stability result is reported as “Stable”.

Consider `Nc1ncnc2c1ncn2[C@@H]1O[C@H](COP(=O)(O)O[C@H]2[C@H](O)[C@@H](COP(=O)(O)O[C@@H]3[C@H](O)[C@@H](COP(=O)(O)O[C@H]4[C@H](O)[C@@H](COP(=O)(O)O)O[C@H]4n4cnc5c(N)ncnc54)O[C@H]3n3cnc4c(N)ncnc43)O[C@H]2n2cnc3c(N)ncnc32)[C@@H](O)[C@H]1OP(=O)(O)O`, for which the Activity in data set [1] was 51%.

In data set [1], `Nc1ncnc2c1ncn2[C@@H]1O[C@H](COP(=O)(O)O[C@@H]2[C@@H](O)[C@@H](COP(=O)(O)O[C@@H]3[C@H](O)[C@@H](COP(=O)(O)O)O[C@H]3n3cnc4c(N)ncnc43)O[C@H]2n2cnc3c(N)ncnc32)[C@H](O)[C@H]1OP(=O)(O)OC[C@H]1O[C@@H](n2cnc3c(N)ncnc32)[C@H](OP(=O)(O)O)[C@@H]1O` yielded an Activity of 88%. Besides, the pEC50 in data set [2] is 6.41.

In turn, `Nc1ncnc2c1ncn2[C@@H]1O[C@H](COP(=O)(O)O[C@@H]2[C@H](O)[C@@H](COP(=O)(O)O[C@@H]3[C@H](O)[C@@H](COP(=O)(O)O)O[C@H]3n3cnc4c(N)ncnc43)O[C@H]2n2cnc3c(N)ncnc32)[C@@H](O)[C@H]1OP(=O)(O)O` had an Activity in data set [1] of 39%.

`Nc1ncnc2c1ncn2[C@@H]1O[C@H](COP(=O)(O)O[C@@H]2[C@H](O)[C@@H](COP(=O)(O)O[C@H]3[C@H](O)[C@@H](COP(=O)(O)O[C@@H]4[C@H](O)[C@@H](COP(=O)(O)O)O[C@H]4n4cnc5c(N)ncnc54)O[C@H]3n3cnc4c(N)ncnc43)O[C@H]2n2cnc3c(N)ncnc32)[C@@H](O)[C@H]1OP(=O)(O)O` came in with an Activity in data set [1] of 37%.

In data set [1], `Nc1ncnc2c1ncn2[C@@H]1O[C@H](COP(=O)(O)O)[C@H](O)[C@H]1OP(=O)(O)OC[C@H]1O[C@@H](n2cnc3c(N)ncnc32)[C@H](OP(=O)(O)OC[C@H]2O[C@@H](n3cnc4c(N)ncnc43)[C@H](OP(=O)(O)O)[C@@H]2O)[C@H]1O` had an Activity of 45%.

Take `Nc1ncnc2c1ncn2[C@@H]1O[C@H](COP(=O)(O)O[C@H]2[C@H](O)[C@@H](COP(=O)(O)O[C@H]3[C@H](O)[C@@H](COP(=O)(O)O[C@H]4[C@H](O)[C@@H](COP(=O)(O)O)O[C@H]4n4cnc5c(N)ncnc54)O[C@H]3n3cnc4c(N)ncnc43)O[C@H]2n2cnc3c(N)ncnc32)[C@@H](O)[C@H]1OP(=O)(O)O`: in data set [1], the Activity was 0%.

Take `Nc1ncnc2c1ncn2[C@@H]1O[C@H](COP(=O)(O)O[C@@H]2[C@H](O)[C@@H](COP(=O)(O)O)O[C@H]2n2cnc3c(N)ncnc32)[C@H](O)[C@H]1OP(=O)(O)OC[C@H]1O[C@@H](n2cnc3c(N)ncnc32)[C@H](OP(=O)(O)OC[C@H]2O[C@@H](n3cnc4c(N)ncnc43)[C@H](OP(=O)(O)O)[C@@H]2O)[C@@H]1O`: in data set [1], the Activity came to 67%.

In general, half-life refers to the time needed for the level to fall by half in the phase considered. The low end stands for rapid decline, the high end for slow decline. For `Nc1ncnc2c1ncn2[C@@H]1O[C@H](COP(=O)(O)O[C@@H]2[C@H](O)[C@@H](COP(=O)(O)O[C@@H]3[C@H](O)[C@@H](COP(=O)(O)O[C@@H]4[C@H](O)[C@@H](COP(=O)(O)O)O[C@H]4n4cnc5c(N)ncnc54)O[C@H]3n3cnc4c(N)ncnc43)O[C@H]2n2cnc3c(N)ncnc32)[C@@H](O)[C@H]1OP(=O)(O)O`, in data set [3], the half-life was 10 h. Moreover, the Activity in data set [1] was 100%. Also, the pEC50 in data set [2] was 9.05.

For `Nc1ncnc2c1ncn2[C@@H]1O[C@H](COP(=O)(O)O[C@@H]2[C@H](O)[C@@H](COP(=O)(O)O[C@@H]3[C@H](O)[C@@H](COP(=O)(O)O[C@H]4[C@H](O)[C@@H](COP(=O)(O)O)O[C@H]4n4cnc5c(N)ncnc54)O[C@H]3n3cnc4c(N)ncnc43)O[C@H]2n2cnc3c(N)ncnc32)[C@@H](O)[C@H]1OP(=O)(O)O`, the Activity in data set [1] worked out at 40%.

Regarding `Nc1ncnc2c1ncn2[C@@H]1O[C@H](COP(=O)(O)O[C@@H]2[C@H](O)[C@@H](COP(=O)(O)O[C@H]3[C@H](O)[C@@H](COP(=O)(O)O[C@H]4[C@H](O)[C@@H](COP(=O)(O)O)O[C@H]4n4cnc5c(N)ncnc54)O[C@H]3n3cnc4c(N)ncnc43)O[C@H]2n2cnc3c(N)ncnc32)[C@@H](O)[C@H]1OP(=O)(O)O`, in data set [1], the Activity is 24%.

Molecule `Nc1ncnc2c1ncn2[C@@H]1O[C@H](COP(=O)(O)O[C@H]2[C@H](O)[C@@H](COP(=O)(O)O[C@H]3[C@H](O)[C@@H](COP(=O)(O)O)O[C@H]3n3cnc4c(N)ncnc43)O[C@H]2n2cnc3c(N)ncnc32)[C@@H](O)[C@H]1OP(=O)(O)O` came in with an Activity in data set [1] of 0%.

In data set [1], `Nc1ncnc2c1ncn2[C@@H]1O[C@H](COP(=O)(O)O)[C@H](O)[C@H]1OP(=O)(O)OC[C@H]1O[C@@H](n2cnc3c(N)ncnc32)[C@H](OP(=O)(O)OC[C@H]2O[C@@H](n3cnc4c(N)ncnc43)[C@H](OP(=O)(O)OC[C@H]3O[C@@H](n4cnc5c(N)ncnc54)[C@H](OP(=O)(O)O)[C@@H]3O)[C@H]2O)[C@H]1O` showed an Activity of 43%.

Turning to `Nc1ncnc2c1ncn2[C@@H]1O[C@H](COP(=O)(O)O[C@H]2[C@H](O)[C@@H](COP(=O)(O)O[C@@H]3[C@H](O)[C@@H](COP(=O)(O)O)O[C@H]3n3cnc4c(N)ncnc43)O[C@H]2n2cnc3c(N)ncnc32)[C@@H](O)[C@H]1OP(=O)(O)O`, the Activity in data set [1] was determined as 33%.

On to `Nc1ncnc2c1ncn2[C@@H]1O[C@H](COP(=O)(O)O)[C@H](O)[C@H]1OP(=O)(O)OC[C@H]1O[C@@H](n2cnc3c(N)ncnc32)[C@H](OP(=O)(O)OC[C@H]2O[C@@H](n3cnc4c(N)ncnc43)[C@H](OP(=O)(O)O)[C@@H]2O)[C@@H]1O`, for which the Activity in data set [1] amounted to 64%.

In the case of `Nc1ncnc2c1ncn2[C@@H]1O[C@H](COP(=O)(O)O[C@H]2[C@H](O)[C@@H](COP(=O)(O)O[C@H]3[C@H](O)[C@@H](COP(=O)(O)O[C@@H]4[C@H](O)[C@@H](COP(=O)(O)O)O[C@H]4n4cnc5c(N)ncnc54)O[C@H]3n3cnc4c(N)ncnc43)O[C@H]2n2cnc3c(N)ncnc32)[C@@H](O)[C@H]1OP(=O)(O)O`, the Activity in data set [1] turned out to be 33%.

In the case of `Nc1ncnc2c1ncn2[C@@H]1O[C@H](COP(=O)(O)O[C@@H]2[C@H](O)[C@@H](COP(=O)(O)O)O[C@H]2n2cnc3c(N)ncnc32)[C@H](O)[C@H]1OP(=O)(O)OC[C@H]1O[C@@H](n2cnc3c(N)ncnc32)[C@H](OP(=O)(O)O)[C@@H]1O`, in data set [1], the Activity came to 41%.

Molecule `Nc1ncnc2c1ncn2[C@@H]1O[C@H](COP(=O)(O)O)[C@H](O)[C@H]1OP(=O)(O)OC[C@H]1O[C@@H](n2cnc3c(N)ncnc32)[C@H](OP(=O)(O)OC[C@H]2O[C@@H](n3cnc4c(N)ncnc43)[C@H](OP(=O)(O)OC[C@H]3O[C@@H](n4cnc5c(N)ncnc54)[C@H](OP(=O)(O)O)[C@@H]3O)[C@@H]2O)[C@H]1O` registered an Activity in data set [1] of 51%.

In the case of `Nc1ncnc2c1ncn2[C@@H]1O[C@H](COP(=O)(O)O)[C@H](O)[C@H]1OP(=O)(O)OC[C@H]1O[C@@H](n2cnc3c(N)ncnc32)[C@H](OP(=O)(O)OC[C@H]2O[C@@H](n3cnc4c(N)ncnc43)[C@H](OP(=O)(O)OC[C@H]3O[C@@H](n4cnc5c(N)ncnc54)[C@H](OP(=O)(O)O)[C@@H]3O)[C@@H]2O)[C@@H]1O`, in data set [1], the Activity was found to be 86%.
